From PubChem
Cneo AK release – Cryptococcus neoformans cell lysis inducers, primary screen, AK release luminescence, single concentration; C. neoformans lysis, adenylate kinase release luminescence, 4 h; normalised: neutral wells 0, clomiphene wells 100; AID 651654, 2012; lysis activity, % at 15 µM; 360,000 compounds, 0.2% hits;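 active means mean lysis activity across replicates of at least 80%, whatever share of replicates individually reach that level; inactive means mean lysis activity below 80%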
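Material: C. neoformans cells | Amount: Yeast cell density of 5 × 10^6 cells/mL | Medium: Fresh YPD growth medium | Dosing: Single dose | Times: Static 4 h at 37 °C with compound, 1 h detection | Detection: AK luminescence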
Mot1-301 SUMO – yeast Mot1-301 growth rescue at high temperature, primary screen, SUMOylation pathway inhibitor project, S. cerevisiae, ATP luminescence, 38.5C. S. cerevisiae Mot1-301 growth rescue; percent above DMSO median, 100 means doubled. growth rescue, % at 18.8 µM. 320,000 compounds, 1% hits. AID 2716, 2010;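 active means every valid replicate shows activation above 250% relative to neutral control wells; inactive means the rest, any valid replicate at or below 250%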
Yeast superoxide – reduction of superoxide in aged yeast, primary screen, HTS. S. cerevisiae aged cells, superoxide DHE fluorescence; active compounds read low. superoxide response (% of plate mean), % at 10 µM. 330,000 compounds, 0.18% hits;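 active means superoxide response under a set limit, about three screen SD below normal, cut at about 65% in these data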;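 further: yeast aged for seven days with compound at 30 °C before DHE staining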
Ecoli rRNA inh – reduced GFP signal of wild-type E. coli, primary screen, bacterial rRNA inhibitor project, GFP/RFP fluorescence, OD600, single point. E. coli WT GFP vs humanized-ribosome RFP mutants, 24 h; active compounds read low; DMSO median 0, no signal -100. GFP signal change (wild-type ribosome), % (no concentration beside the values). 350,000 compounds, 1.6% hits. AID 720706, 2013;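 active means significant combined selectivity score with lowered wild-type GFP, culture density cut under 30%, mutant RFP and density less affected; inactive means any of these conditions unmet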
PglD DTNB – C. jejuni PglD acetyltransferase inhibitors, primary screen, biochemical, DTNB colorimetric, single point; UDP-N-acetylbacillosamine N-acetyltransferase PglD (Campylobacter jejuni); 360,000 compounds, 0.098% hits; AID 602405, 2012; inhibition, % at 12.5 µM; purified PglD enzyme, DTNB colorimetric CoA detection; in the data active means inhibition above about 16%, passing the limit was not always enough
Yeast Mot1 SUMO – growth restoration of Mot1-301 yeast on galactose, dose response, SUMO pathway inhibitor project, whole organism, S. cerevisiae, ATP luminescence, cherry-picked samples; shares compounds with Mot1-301 SUMO; 2,300 tested, under 10 active; S. cerevisiae Mot1-301 galactose growth, 24 h; -100 = growth of slx-deleted rescue strain; growth activity, percent, % at 42 µM; AID 493004, 2010;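 active means Signal drops as the depositor expects, and the fitted half-maximal dose is no more than ten times the top valid tested dose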;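 further: more negative values mean stronger growth rescue toward the control strain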
PglD confirm – PglD acetyltransferase inhibitors, confirmation, biochemical, DTNB absorbance, single point, cherry-picked samples; 320 tested, under 10 active; Purified C. jejuni PglD, DTNB absorbance 412 nm; shares compounds with PglD DTNB; inhibition, % at 20 µM;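 active means mean inhibition across replicates of at least 20% with every single replicate also at 20% or more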;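 further: initial rate of CoA release by acetyl transfer from AcCoA to the UDP-4-amino sugar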
Numbers stand for hits; n = inactive; x = no result given; + = active, no number. A selection: hits, their analogues and other compounds. The true share with any hit is near 2.2%.

SMILES	Cneo AK release	Mot1-301 SUMO	Yeast superoxide	Ecoli rRNA inh	PglD DTNB	Yeast Mot1 SUMO	others
O=[N+]([O-])c1cc([N+](=O)[O-])c2cc3ccccc3nc2c1	n	468	n	n	n	n
COc1ccc(S(=O)(=O)N(C)C[C@H]2Oc3ccc(NC(=O)NC(C)C)cc3C(=O)N([C@@H](C)CO)C[C@H]2C)cc1	x	x	x	n	x	x
C[C@H]1CN([C@@H](C)CO)C(=O)c2cc(NC(=O)C3CC3)ccc2O[C@@H]1CN(C)Cc1ccc(C(=O)Nc2ccccc2N)cc1	n	x	x	n	n	x
CCN(CC)CCCN(Cc1cc2cc(OC)ccc2[nH]c1=O)C(=O)Nc1ccc(F)cc1	x	463	n	x	x	n
O=C1CN(C(=O)COC(=O)c2ccco2)c2ccccc2N1	n	n	n	n	n	x
COc1cccc(-c2ccc3c(c2)[C@@H]2[C@@H](CCN2C(=O)C2CCOCC2)[C@@H](CO)N3)c1	n	x	x	n	n	x
CCn1c(SCC(=O)NC2CCCCC2)nnc1-c1cccs1	n	n	n	n	n	x
O=C(CN1CCOCC1)N[C@H]1CC[C@@H](CCn2cc(C3CCCCC3)nn2)O[C@H]1CO	n	x	x	n	n	x
COc1ccc(/C=C(/C#N)S(=O)(=O)c2ccc(C)cc2)cc1	n	+	n	x	n	n
O=S(=O)(c1ccc(F)cc1)N1C[C@H]2[C@@H](c3ccccc31)[C@@H](CO)N2Cc1ccccc1Cl	n	x	x	n	n	x
COc1ccc(-c2nnc(SCC(=O)N3CCCCC3)o2)cc1	n	542	n	n	n	n
CCNC(=O)NC(C(=O)OC)C12CC3CC(CC(C3)C1)C2 (stereo not given)	n	562	n	n	n	n
O=C1C2CCCCN2C(=O)N1CCCCN1CCN(c2ccccc2Oc2ccccc2)CC1 (stereo not given)	n	431	n	n	n	n
CNC(=O)C[C@@H]1CC[C@@H]2[C@H](COC[C@H](O)CN2C(=O)Nc2cccc(OC)c2)O1	n	x	x	n	n	x
COc1ccc(CN2CCN(c3ccccn3)CC2)cc1OCc1ccccc1	n	n	n	x	n	x
CC[C@H]1CCCCc2ccccc2[C@@H](C(=O)C[C@@H](O)CC(C)=O)OC1=O	n	527	n	n	n	n
COc1ccc(NC(=O)Nc2ccc3c(c2)C(=O)N([C@H](C)CO)C[C@H](C)[C@@H](CN(C)C(=O)CCC(F)(F)F)OCCCC[C@@H](C)O3)cc1	n	x	x	n	n	x
O=C(CCC(F)(F)F)N1CCCC(CO)(CCc2ccccc2)C1 (stereo not given)	n	738	n	n	n	n
CCC(=O)N1[C@H](CO)[C@H](c2ccc(-c3ccc(F)cc3)cc2)[C@H]1CNC(C)=O	n	x	x	n	n	x
CCOc1ccc(-c2nnc(SCC(=O)N3CCOCC3)o2)cc1	n	n	n	x	n	x
N#C/C(=C\c1cc([N+](=O)[O-])c(N2CCOCC2)cc1N1CCOCC1)c1nc2ccccc2[nH]1	n	361	n	x	n	n
O=C(N[C@H]1CC[C@@H](CCNC(=O)C2CCC2)O[C@H]1CO)c1ccncc1	n	x	x	n	n	x
CCCNC(=O)Nc1ccc2c(c1)C(=O)N(C)C[C@H](OC)[C@@H](C)CN(C(=O)C1CCOCC1)[C@@H](C)CO2	n	x	x	n	n	x
O=C(NCc1ccccc1F)C12CC3CC(CC(C3)C1)C2	x	n	n	n	x	x
CNC[C@@H]1Oc2c(NS(C)(=O)=O)cccc2C(=O)N(C)C[C@@H]1C	x	x	x	n	x	x
SMILES	Cneo AK release	Mot1-301 SUMO	Yeast superoxide	Ecoli rRNA inh	PglD DTNB	Yeast Mot1 SUMO	others
CCOC(=O)N1CCN(C(=O)c2ccc(-n3c(=S)[nH]c4ccccc4c3=O)cc2)CC1	n	n	n	x	n	x
N#CCSc1nc2c(c(C3CC=CCC3)c1C#N)CCC2 (stereo not given)	x	+	n	n	n	n
Cc1c(NC(=O)c2ccc(N(C)S(C)(=O)=O)cc2)c(=O)n(-c2ccccc2)n1C	n	+	n	n	n	n
C[C@H]1CN([C@@H](C)CO)C(=O)c2cc(C#CC3(O)CCCC3)cnc2O[C@H]1CN(C)Cc1ccccn1	n	x	x	n	n	x
CCc1nc2ccc(C(=O)N3CCN(CC)CC3)cc2nc1CC	n	967	n	n	n	n
CCOc1cc(C(=S)N2CCOCC2)ccc1OC(=O)c1ccc(C)cc1	n	414	n	n	45	n	PglD confirm=n
Cc1cccc(OCc2nnc(SCC(=O)N3c4ccccc4CC3C)n2C)c1C (stereo not given)	n	400	n	x	n	n
C(/C=C/c1ccccn1)=C\c1ccccc1	x	n	n	n	x	x
COc1ccccc1NC(=O)CN(c1ccc(C)cc1)S(=O)(=O)c1c(C)n[nH]c1C	n	981	n	x	n	n
Cc1cnc(NC(=O)CN2CCN(c3ccccc3F)CC2)s1	n	990	n	x	n	n
CCc1ccccc1NC(=O)N[C@@H](C)C(=O)OC	x	650	n	x	x	n
Cc1ccc(C(=O)c2cc([N+](=O)[O-])ccc2N2CCCCC2)cc1C	x	500	n	x	x	n
O=C(c1ccc([N+](=O)[O-])cc1)N1CCN(c2ncc(Br)cn2)CC1	n	656	n	n	n	n
N#Cc1cc([N+](=O)[O-])cnc1NCC(O)CO (stereo not given)	n	494	n	x	n	n
CC(=O)N1[C@H](C(=O)NC2CCC2)[C@@H](CO)[C@@H]2Cn3c(ccc(-c4ccc(F)cc4)c3=O)[C@@H]21	n	x	x	n	n	x
O=C(CSc1ccc(Cl)cc1)Nc1cccc(NC(=O)c2ccco2)c1	n	n	n	x	n	x
N#Cc1c(NC(=O)c2ccc(Cn3cc(Br)cn3)o2)sc2c1CCCCC2	n	n	n	x	n	x
Cc1ccccc1-n1ncc2c(SCC(=O)NC3CCCC3)ncnc21	n	n	n	n	n	x
Fc1ccc(-c2nnc3ccc(N4CCCC4)nn23)cc1	n	775	n	n	n	n
CO[C@H]1CN(C)C(=O)c2ccc(NC(=O)Nc3c(C)noc3C)cc2OC[C@H](C)N(C)C[C@@H]1C	x	x	x	n	x	x
